Active and inactive are the calls of the source. The calls are words filed in the database; no cut-off is given here. Non-standard residues stand in square brackets, D forms with d. Residues, ends and D or L forms follow the SMILES beside them.

The source of these data is ChEMBL document CHEMBL1687732, “Prevention of death in bacterium-infected mice by a synthetic antimicrobial peptide, L5, through activation of host immunity” (2009).

For experiment [1], the system named is Staphylococcus aureus. The experiment in a line: Antibacterial activity against Staphylococcus aureus Smith infected in ICR mouse assessed as survival rate at 100 ug, ip pretreated for 7 hrs before infection using 3 X 10^7 CFU inoculum measured on day 5. The experiment is classed as functional.
Experiment [2] concerns Staphylococcus aureus. The experiment is described as follows: Antibacterial activity against Staphylococcus aureus Smith infected in ICR mouse assessed as survival rate at 100 ug, ip pretreated for 7 hrs before infection using 3 X 10^6 CFU inoculum measured on day 5. The experiment is classed as functional.
For experiment [3], the system named is Escherichia coli. The experiment is described as follows: Antibacterial activity against Escherichia coli EC14 infected in ICR mouse assessed as survival rate at 100 ug, ip pretreated for 7 hrs before infection using 2.5 X 10^4 CFU inoculum measured on day 5. The experiment is classed as functional.
For experiment [4], the system named is Escherichia coli. The experiment in a line: Antibacterial activity against Escherichia coli EC14 infected in ICR mouse assessed as survival rate at 100 ug, ip pretreated for 7 hrs before infection using 2.5 X 10^3 CFU inoculum measured on day 5. The format is functional.
In experiment [5] the test system is Staphylococcus aureus. The experiment in a line: Antibacterial activity against Staphylococcus aureus Smith infected in ICR mouse assessed as survival rate at 100 ug, ip pretreated for 7 hrs before infection using 2 X 10^6 CFU inoculum measured on day 5 after bacterial infection. The experiment is classed as functional. The essentials:
(§1)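 Five-week-old female ICR mice got peptide intraperitoneally in 500 μl Dulbecco's PBS with 2% DMSO; vehicle controls got PBS/2% DMSO. The minimum lethal bacterial dose was given intraperitoneally at set intervals: S. aureus Smith 2 × 10⁶, E. faecalis SR1004 1.7 × 10⁸, E. coli EC14 2.3 × 10⁴ CFU/mouse. Survival was scored on day 5 (4 or 8 mice/group; Fisher's exact test).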

Experiment [6] has as its system Enterococcus faecalis. The experiment in a line: Antibacterial activity against Enterococcus faecalis SR1004 infected in ICR mouse assessed as survival rate at 100 ug, ip pretreated for 7 hrs before infection using 1.7 X 10^8 inoculum measured on day 5 after bacterial infection. The experiment is classed as functional. The essentials: as §1
Experiment [7] deals with Escherichia coli. The experiment is described as follows: Antibacterial activity against Escherichia coli EC14 infected in ICR mouse assessed as survival rate at 100 ug, ip pretreated for 7 hrs before infection using 2.3 X 10^4 CFU inoculum measured on day 5 after bacterial infection. The experiment is classed as functional. The essentials:
as §1

For experiment [8], the system named is Staphylococcus aureus. The experiment is described as follows: Antibacterial activity against Staphylococcus aureus Smith by broth microdilution method. The format is functional. An outline of the steps:
(§2)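 MIC was determined by broth microdilution following NCCLS recommendations.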
For orientation: In broth dilution the organism is exposed to a series of concentrations in liquid medium.

For experiment [9], the system named is Enterococcus faecalis. The experiment in a line: Antibacterial activity against Enterococcus faecalis SR1004 by broth microdilution method. The format is functional. An outline of the steps: as §2
In experiment [10] the test system is Escherichia coli. The experiment is described as follows: Antibacterial activity against Escherichia coli EC14 by broth microdilution method. The format is functional. An outline of the steps:
as §2

Experiment [11] has as its system Staphylococcus aureus. The experiment is described as follows: Antibacterial activity against Staphylococcus aureus Smith infected in ICR mouse assessed as survival rate at 50 ug, ip treated 0.5 hrs after infection using 2 X 10^6 CFU inoculum measured on day 5 after bacterial infection. The format is functional. The essentials: as §1
The test system of experiment [12] is Staphylococcus aureus. The experiment in a line: Antibacterial activity against Staphylococcus aureus Smith infected in ICR mouse assessed as survival rate at 50 ug, ip treated at the time of infection using 2 X 10^6 CFU inoculum measured on day 5 after bacterial infection. The experiment is classed as functional. The essentials: as §1
Experiment [13] concerns Staphylococcus aureus. The experiment in a line: Antibacterial activity against Staphylococcus aureus Smith infected in ICR mouse assessed as survival rate at 50 ug, ip pretreated for 1 hr before infection using 2 X 10^6 CFU inoculum measured on day 5 after bacterial infection. The format is functional. An outline of the steps: as §1
The test system of experiment [14] is Staphylococcus aureus. The experiment is described as follows: Antibacterial activity against Staphylococcus aureus Smith infected in ICR mouse assessed as survival rate at 50 ug, ip pretreated for 3 hrs before infection using 2 X 10^6 CFU inoculum measured on day 5 after bacterial infection. The experiment is classed as functional. An outline of the steps:
as §1

The subject of experiment [15] is Staphylococcus aureus. The experiment in a line: Antibacterial activity against Staphylococcus aureus Smith infected in ICR mouse assessed as survival rate at 50 ug, ip pretreated for 7 hrs before infection using 2 X 10^6 CFU inoculum measured on day 5 after bacterial infection. The format is functional. The essentials: as §1
The subject of experiment [16] is Staphylococcus aureus. The experiment in a line: Antibacterial activity against Staphylococcus aureus Smith infected in ICR mouse assessed as survival rate at 50 ug, ip pretreated for 24 hrs before infection using 2 X 10^6 CFU inoculum measured on day 5 after bacterial infection. The experiment is classed as functional. An outline of the steps: as §1
Experiment [17] relates to Staphylococcus aureus. The experiment is described as follows: Antibacterial activity against Staphylococcus aureus Smith infected in ICR mouse assessed as survival rate at 3.13 ug, ip pretreated for 7 hrs before infection using 2 X 10^6 CFU inoculum measured on day 5 after bacterial infection. The experiment is classed as functional. The essentials: as §1
The test system of experiment [18] is Staphylococcus aureus. The experiment in a line: Antibacterial activity against Staphylococcus aureus Smith infected in ICR mouse assessed as survival rate at 12.5 ug, ip pretreated for 7 hrs before infection using 2 X 10^6 CFU inoculum measured on day 5 after bacterial infection. The experiment is classed as functional. An outline of the steps: as §1
The test system of experiment [19] is Staphylococcus aureus. The experiment is described as follows: Antibacterial activity against Staphylococcus aureus Smith infected in ICR mouse assessed as survival rate at 25 ug, ip pretreated for 7 hrs before infection using 2 X 10^6 CFU inoculum measured on day 5 after bacterial infection. The experiment is classed as functional. The essentials: as §1
Experiment [20] deals with Mus musculus. The experiment is described as follows: Induction of ROS generation in intraperitoneally dosed ICR mouse abdominal cavity neutrophils after 7 hrs by lucigenin-dependent chemiluminescence method. The format is functional, organism-based. The essentials:
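Peptide was injected intraperitoneally. After 7 h, peritoneal cells were collected by lavage with 5 ml cold saline, washed, and suspended at 2 × 10⁵ cells/ml in HEPES-buffered Hank's solution, pH 7.4. After 5 min at 37°C, lucigenin was added to 0.1 mM final. Chemiluminescence was read at 37°C in relative light units. The experiment was repeated and representative data shown.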

The subject of experiment [21] is Mus musculus. The experiment in a line: Induction of neutrophil recruitment in intraperitoneally dosed ICR mouse abdominal cavity assessed as accumulation of neutrophils after 7 hrs using hematoxylin and eosin staining by microscopy. The format is functional, organism-based. The essentials:
(§3)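 Peptide was injected intraperitoneally. After 7 h, the peritoneal cavity was lavaged with 5 ml cold sterile saline. Cells were washed, resuspended at 1 × 10⁶/ml in heat-inactivated FCS, cytocentrifuged, and stained with Diff-Quick. Total cells and neutrophils were counted by microscopy, and neutrophil percentage was averaged over five fields ± SD. Comparison used an unpaired t test after arcsine transformation.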

Experiment [22] deals with Mus musculus. The experiment in a line: Induction of neutrophil recruitment in intraperitoneally dosed ICR mouse abdominal cavity assessed as neutrophil level after 7 hrs using hematoxylin and eosin staining by microscopy. The format is functional. An outline of the steps: as §3
The test system of experiment [23] is Staphylococcus aureus. The experiment in a line: Antibacterial activity against Staphylococcus aureus Cowan I infected in intraperitoneally dosed ICR mouse assessed as bacterial kill in abdomen pretreated for 7 hrs before infection using 4 X 10^5 CFU inoculum. The experiment is classed as functional. The essentials:
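Peptide solution (500 μl) was injected ip. After 7 h, S. aureus Cowan I (4 × 10⁵ CFU/mouse) was introduced into the abdominal cavity for 15 min. The peritoneum was lavaged with 5 ml cold sterile saline, serially diluted in PBS and plated on LB agar for 18 h. Colonies were counted against saline-control mice (unpaired Student's t test).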

Experiment [24] deals with Peritoneal macrophage cell. The experiment is described as follows: Induction of Mig/CXCL9 mRNA expression in TGC-elicited ICR mouse peritoneal macrophage at 25 ug/ml after 2.5 to 5 hrs by RT-PCR. The experiment is classed as functional, cell-based. The essentials: (§4)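 Mouse peritoneal macrophages were elicited with 3 ml of 3% thioglycolate medium given intraperitoneally and collected 4 days later by lavage with cold PBS. Cells were seeded at 1 × 10⁶/ml in RPMI-1640 with 10% heat-inactivated FCS and allowed to adhere for 2 h at 37°C; nonadherent cells were then rinsed off. Cells were exposed to peptide at 25 μg/ml for 2.5, 5 or 7.5 h, with LPS at 100 ng/ml for 24 h as positive control. RT-PCR used 400 ng total RNA and 25–35 cycles, with ethidium bromide agarose gels and G3PDH primers; n = 3.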

The test system of experiment [25] is Peritoneal macrophage cell. The experiment is described as follows: Induction of Mig/CXCL9 mRNA expression in TGC-elicited ICR mouse peritoneal macrophage at 25 ug/ml after 7.5 hrs by RT-PCR. The format is functional, cell-based. An outline of the steps:
as §4

For experiment [26], the species on record is Mus musculus. The experiment is described as follows: Induction of Mig/CXCL9 mRNA expression in TGC-elicited ICR mouse peritoneal macrophage at 25 ug/ml after 5 hrs by RT-PCR. The format is functional. An outline of the steps: as §4

With `CC(C)C[C@@H](NC(=O)[C@H](N)CCCCN)C(=O)N[C@H](CCCCN)C(=O)N[C@H](CC(C)C)C(=O)N[C@H](CC(C)C)C(=O)N[C@H](CC(C)C)C(=O)N[C@H](CC(C)C)C(=O)N[C@H](CC(C)C)C(=O)N[C@H](CCCCN)C(=O)N[C@H](CC(C)C)C(=O)N[C@H](CCCCN)C(N)=O` (H-[dK][dL][dK][dL][dL][dL][dL][dL][dK][dL][dK]-NH2), the Activity in experiment [1] is 25%; in experiment [2], 50%; in experiment [3], 100%; in [4], 100%. For the same molecule, the Survival in [5] was 100%; in experiment [6] it was 100%; in experiment [7], 75%; in [11], 0%; in [12], 0%; in experiment [13], 25%. Also, the Survival in [14] worked out at 62.5%; in experiment [15] it was 87.5%; in experiment [16], 0%; in [17] it was 0%; in [18], 0%; in experiment [19], 75%. Further, the MIC in [8], in experiment [9] and in experiment [10] was more than 625 µg/mL each time.

As to H-KLKLLLKLK-NH2, in experiment [5], the Survival is 0%. The outcome in experiment [20] was inactive.

Turning to H-KLKLLLLLKLK-NH2, the Survival was 75% in experiment [5], 75% in experiment [6] and 25% in experiment [7]. The MIC in experiment [8], in [9] and in [10] was more than 625 µg/mL each time. The outcome in experiment [21], in experiment [24], in [26] and in experiment [20] was Active. In addition, the Activity in experiment [22] is 40%; in experiment [23] it was 75%. Moreover, in [25], the result was inactive.
